Data on four molecules can be found in ChEMBL document CHEMBL3621187, “Novel Lobophorins Inhibit Oral Cancer Cell Growth and Induce Atf4- and Chop-Dependent Cell Death in Murine Fibroblasts” (ACS Med Chem Lett, 2015).

Data set [1] concerns UMSCC1. Put plainly: Cytotoxicity against human UMSCC1 cells at 1.25 to 80 uM up to 48 hrs by ATP-based luminescent proliferation assay. The format is functional, cell-based. In outline: (§1)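 Floor-of-mouth OSCC lines (UMSCC1, UMSCC14A) and nonmalignant primary human epidermal keratinocytes were treated at 1.25–80 μM for 24 and 48 h. Growth was measured by ATP-based luminescent proliferation assay, and OSCC vs keratinocytes was compared by two-way ANOVA.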

Data set [2] deals with UMSCC14A. The data set is described as follows: Cytotoxicity against human UMSCC14A cells at 1.25 to 80 uM up to 48 hrs by ATP-based luminescent proliferation assay. The class given is functional, cell-based. In outline: as §1
Data set [3] can be described thus: Cytotoxicity against human HEK cells at 1.25 to 80 uM after 24 hrs by ATP-based luminescent proliferation assay. The format is cell-based. The gist of the method:
as §1

Data set [4] relates to UMSCC14A. The data set is described as follows: Activation of unfolded protein response in human UMSCC14A cells assessed as increase of BiP/GRP78 expression at 40 uM after 6 to 12 hrs by qRT-PCR analysis. The class given is functional, cell-based. Background: Real-time PCR tracks product formation cycle by cycle.
A short description of data set [5]: Activation of unfolded protein response in human UMSC23 cells assessed as increase of CHOP expression at 40 uM after 6 to 12 hrs by qRT-PCR analysis. The class given is functional, cell-based.
Data set [6] can be described thus: Activation of unfolded protein response in human UMSC23 cells assessed as increase of spliced XBP1 expression at 40 uM after 6 to 12 hrs by qRT-PCR analysis. The class given is functional, cell-based.
The nature of data set [7]: Activation of unfolded protein response in human UMSC23 cells assessed as increase of GADD34 expression at 40 uM after 6 to 12 hrs by qRT-PCR analysis. The class given is functional, cell-based.
The nature of data set [8]: Activation of unfolded protein response in human UMSC23 cells assessed as increase of ATF3 expression at 40 uM after 6 to 12 hrs by qRT-PCR analysis. The format is functional, cell-based.
The nature of data set [9]: Activation of unfolded protein response in human UMSC23 cells assessed as increase of BiP/GRP78 expression at 40 uM after 6 to 12 hrs by qRT-PCR analysis. The class given is functional, cell-based.
For data set [10], the system named is MEF. Put plainly: Antiproliferative activity against Atf4-deficient mouse MEF after 16 hrs by ATP-based luminescent proliferation assay. The class given is functional, cell-based. In outline: (§2)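 Atf4−/− and Chop−/− murine embryonic fibroblasts, each with wildtype littermate controls, were dosed across a concentration series for 16 h. Proliferation was read by ATP-based luminescence, and wildtype vs null was compared by two-way ANOVA (dose, interaction).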

The subject of data set [11] is MEF. Put plainly: Antiproliferative activity against Chop-deficient mouse MEF after 16 hrs by ATP-based luminescent proliferation assay. The format is functional, cell-based. In outline: as §2
The test system of data set [12] is MEF. Put plainly: Antiproliferative activity against mouse MEF harboring eIF2-alpha (Ser51Ala) mutant after 16 hrs by ATP-based luminescent proliferation assay. The class given is functional, cell-based.
Data set [13] concerns MEF. Put plainly: Activation of unfolded protein response in Atf4-deficient mouse MEF assessed as effect on Noxa expression at 40 uM after 6 hrs by qRT-PCR analysis. The format is functional, cell-based. The gist of the method: (§3)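 Atf4-null murine embryonic fibroblasts and wildtype littermate controls were exposed to 40 μM for 6 h, with 2.5 μg/mL tunicamycin as comparator. cDNA libraries were made from the cells, and Noxa, Puma and Trb3 transcripts were quantified by qRT-PCR.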

Data set [14] concerns MEF. The data set is described as follows: Activation of unfolded protein response in Atf4-deficient mouse MEF assessed as effect on Puma expression at 40 uM after 6 hrs by qRT-PCR analysis. The class given is functional, cell-based. In outline: as §3
The subject of data set [15] is MEF. Put plainly: Activation of unfolded protein response in Atf4-deficient mouse MEF assessed as effect on Trb3 expression at 40 uM after 6 hrs by qRT-PCR analysis. The format is functional, cell-based. In outline: as §3
Data set [16] concerns UMSCC1. Put plainly: Activation of unfolded protein response in human UMSCC1 cells assessed as increase of CHOP expression at 40 uM after 6 to 12 hrs by qRT-PCR analysis. The class given is functional, cell-based. In outline: (§4)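 UMSCC1 oral squamous carcinoma cells were treated for 6 or 12 h, and UPR marker transcripts were quantified by qRT-PCR.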
The subject of data set [17] is UMSCC1. Put plainly: Activation of unfolded protein response in human UMSCC1 cells assessed as increase of spliced XBP1 expression at 40 uM after 6 to 12 hrs by qRT-PCR analysis. The class given is functional, cell-based. In outline:
as §4

Data set [18] relates to UMSCC1. The data set is described as follows: Activation of unfolded protein response in human UMSCC1 cells assessed as increase of GADD34 expression at 40 uM after 6 to 12 hrs by qRT-PCR analysis. The class given is functional, cell-based. The gist of the method:
as §4

For data set [19], the system named is UMSCC1. The data set is described as follows: Activation of unfolded protein response in human UMSCC1 cells assessed as increase of ATF3 expression at 40 uM after 6 to 12 hrs by qRT-PCR analysis. The format is functional, cell-based. The gist of the method:
as §4

Data set [20] has as its system UMSCC1. Put plainly: Activation of unfolded protein response in human UMSCC1 cells assessed as increase of BiP/GRP78 expression at 40 uM after 6 to 12 hrs by qRT-PCR analysis. The class given is functional, cell-based. The gist of the method: as §4
The subject of data set [21] is UMSCC14A. The data set is described as follows: Activation of unfolded protein response in human UMSCC14A cells assessed as increase of CHOP expression at 40 uM after 6 to 12 hrs by qRT-PCR analysis. The format is functional, cell-based.
For data set [22], the system named is UMSCC14A. Put plainly: Activation of unfolded protein response in human UMSCC14A cells assessed as increase of spliced XBP1 expression at 40 uM after 6 to 12 hrs by qRT-PCR analysis. The format is functional, cell-based.
Data set [23] has as its system UMSCC14A. Put plainly: Activation of unfolded protein response in human UMSCC14A cells assessed as increase of GADD34 expression at 40 uM after 6 to 12 hrs by qRT-PCR analysis. The format is functional, cell-based.
Data set [24] has as its system UMSCC14A. The data set is described as follows: Activation of unfolded protein response in human UMSCC14A cells assessed as increase of ATF3 expression at 40 uM after 6 to 12 hrs by qRT-PCR analysis. The format is functional, cell-based.
The nature of data set [25]: Cytotoxicity against human HEK cells at 1.25 to 80 uM after 48 hrs by ATP-based luminescent proliferation assay. The format is cell-based. The gist of the method: as §1

Each structure is given as a SMILES string. Calls of active or inactive are those of the source. No cut-off for these calls is given here.

Regarding `COC(=O)N[C@H]1[C@@H](C)O[C@@H](O[C@H]2C/C=C(\C)[C@@H]3C=C[C@@H]4[C@@H](O[C@H]5C[C@@H](O[C@H]6C[C@@H](O)[C@@H](O[C@@H]7C[C@@H](O)[C@@H](OC)[C@H](C)O7)[C@H](C)O6)[C@@H](O)[C@H](C)O5)[C@@H](C)C[C@H](C)[C@H]4[C@]3(C)C(=O)C3=C(O)[C@@]4(C[C@@H](C)C(CO)=C[C@H]4/C=C/2C)OC3=O)C[C@]1(C)O`, the result with UMSCC1 [1] and in the data set on UMSCC14A [2] was Active. Also, the Activity entry in data set [3] is listed as “Non-toxic”.

As to `COC(=O)N[C@H]1[C@@H](C)O[C@@H](O[C@H]2C/C=C(\C)[C@@H]3C=C[C@@H]4[C@@H](O[C@H]5C[C@@H](O[C@H]6C[C@@H](O)[C@@H](O)[C@H](C)O6)[C@@H](O)[C@H](C)O5)[C@@H](C)C[C@H](C)[C@H]4[C@]3(C)C(=O)C3=C(O)[C@@]4(C[C@@H](C)C(C)=C[C@H]4/C=C/2C)OC3=O)C[C@]1(C)[N+](=O)[O-]`, the outcome (with UMSCC14A [4]; in [5]; in [6]; in data set [7]; in [8]; in data set [9]) was Active. Moreover, the outcome in the data set with UMSCC1 [1], in the data set with UMSCC14A [2], in the data set on UMSCC1 [16], in the data set with UMSCC1 [17], in the data set with UMSCC1 [18] and in the data set with UMSCC1 [19] was Active. Also, the result in the data set on UMSCC1 [20], in the data set on UMSCC14A [21], with UMSCC14A [22], in the data set with UMSCC14A [23] and in the data set on UMSCC14A [24] was Active. For the same molecule, the outcome in the data set with MEF [10], in the data set on MEF [11], with MEF [12], in the data set with MEF [13], in the data set on MEF [14] and in the data set on MEF [15] was inactive. The Activity entry in data set [3] is listed as “Non-toxic”.

For `COC(=O)N[C@H]1[C@@H](C)O[C@@H](O[C@H]2C/C=C(\C)[C@@H]3C=C[C@@H]4[C@@H](O[C@H]5C[C@@H](O[C@H]6C[C@@H](O)[C@@H](O[C@@H]7C[C@@H](O)[C@@H](OC)[C@H](C)O7)[C@H](C)O6)[C@@H](O)[C@H](C)O5)[C@@H](C)C[C@H](C)[C@H]4[C@]3(C)C(=O)C3=C(O)[C@@]4(C[C@@H](C)C(C)=C[C@H]4/C=C/2C)OC3=O)C[C@]1(C)[N+](=O)[O-]`, the result in the data set with UMSCC1 [1] and with UMSCC14A [2] was Active. The Activity entry in data set [3] is reported as “Non-toxic”; in data set [25], “Toxic”.

`COC(=O)N[C@H]1[C@@H](C)O[C@@H](O[C@H]2C/C=C(\C)[C@@H]3C=C[C@@H]4[C@@H](O[C@H]5C[C@@H](O[C@H]6C[C@@H](O)[C@@H](O[C@@H]7C[C@@H](O)[C@@H](OC)[C@H](C)O7)[C@H](C)O6)[C@@H](O)[C@H](C)O5)[C@@H](C)C[C@H](C)[C@H]4[C@]3(C)C(=O)C3=C(O)[C@@]4(C[C@@H](C)C(CO)=C[C@H]4/C=C/2C)OC3=O)C[C@]1(C)[N+](=O)[O-]`: the outcome in the data set with MEF [13], in the data set with MEF [14] and in the data set with MEF [15] was inactive. The outcome in the data set on UMSCC1 [1] and in the data set with UMSCC14A [2] was Active. Further, the Activity entry in data set [3] was “Non-toxic”; in data set [25], “Toxic”.
